From PubChem BioAssay
Only a selection was taken, and hits are over-represented in it overall.
GASC1 inh = KDM4C (human) demethylase inhibition; Q9H3R0; GST-KDM4C 2-372, H3K9me3 peptide, LANCE TR-FRET; inhibition, % at 12.5 µM; 96,000 compounds, 0.15% hits; AID 720574;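 active means mean replicate inhibition above about 25%, with at least 55% of replicates also reaching it, limit read from the data, passing the limit was not always enough; inconclusive means only one of those two conditions met; inactive means neither condition met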
Target sequence (Q9H3R0 2-372 limits assumed): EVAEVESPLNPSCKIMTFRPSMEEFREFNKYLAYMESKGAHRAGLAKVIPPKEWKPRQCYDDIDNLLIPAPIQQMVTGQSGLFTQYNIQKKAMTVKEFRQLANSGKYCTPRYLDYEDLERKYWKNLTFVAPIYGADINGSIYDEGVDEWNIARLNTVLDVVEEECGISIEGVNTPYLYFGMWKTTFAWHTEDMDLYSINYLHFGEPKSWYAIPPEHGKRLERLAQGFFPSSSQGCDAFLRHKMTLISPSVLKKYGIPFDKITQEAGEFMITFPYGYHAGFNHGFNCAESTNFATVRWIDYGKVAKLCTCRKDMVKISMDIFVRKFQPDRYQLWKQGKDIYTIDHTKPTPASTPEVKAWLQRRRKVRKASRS
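System: N-terminal GST-fused human GASC-1 (KDM4C) fragment, residues 2-372; amount: enzyme final amount 10 nM; incubation: reaction 30 min RT, detection step 1 h RT; medium: HEPES buffer, pH 7.5, plus ascorbate; technique: LANCE TR-FRET, Eu antibody, ULight-streptavidin, EDTA, ex 340 nm, em 618/671 nm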
T cruzi growth-1 = inhibitors of T. cruzi proliferation; T. cruzi beta-gal in NIH3T3, GalScreen luminescence, 90 h; inhibition, % at 8.34 µM; 77,000 compounds, 5.9% hits;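 active means mean inhibition above about 93%, with at least 55% of replicates each passing it, limit read from the data, passing the limit was not always enough; inconclusive means only one of those two conditions holds; inactive means neither condition holds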
IDH1 R132H inh = IDH1 R132H (human) inhibition. IDH1 R132H reductase, diaphorase/resazurin fluorescence, 60 min. inhibition, % at 10 µM. 70,000 compounds, 0.18% hits. AID 624101; in the data active means inhibition above about 34%; inconclusive means no clear call, values can overlap the other calls; inactive means below about 11%;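 further: 0% = DMSO and 100% = no enzyme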
T cruzi growth-2 = Trypanosoma cruzi proliferation inhibition. T. cruzi beta-gal in NIH3T3, GalScreen luminescence, 90 h. 5,600 compounds, 72% hits. inhibition, % at 8.35 µM. shares compounds with T cruzi growth-1;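 active means mean replicate inhibition above about 95% and at least 55% of replicates individually reaching it, limit read from the data; inconclusive means only one of the two criteria is met; inactive means neither criterion is met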
T cruzi growth-3 = inhibitors of T. cruzi proliferation | shares compounds with T cruzi growth-1 | inhibition, % at 2.09 µM | AID 651740 | 5,600 compounds, 21% hits | T. cruzi beta-gal in NIH3T3, GalScreen luminescence, 90 h;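 active means mean inhibition above about 95%, with at least 55% of replicates also reaching it, limit read from the data; inconclusive means meets just one of the two conditions; inactive means meets neither condition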;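 further: plate controls were neutral control median for no effect and positive control median for full effect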
NIH3T3 tox = cytotoxicity in mouse NIH/3T3 fibroblasts; shares compounds with T cruzi growth-1; NIH/3T3 viability, CellTiter-Glo ATP luminescence, 90 h; cytotoxicity (signal decrease), % at 8.35 µM; 5,600 compounds, 14% hits; AID 651742;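 active means mean signal decrease across replicates above about 35% based on untreated-well scatter, with enough replicates individually passing, limit read from the data; inconclusive means no rule stated though some were filed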;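 further: 0% = median of neutral control wells and 100% = median of positive control wells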
NIH3T3 tox 2 = NIH/3T3 (mouse) viability loss; 5,600 compounds, 56% hits; inhibition, % at 24.9 µM; shares compounds with T cruzi growth-1; NIH/3T3 viability, CellTiter-Glo ATP luminescence, 90 h;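 active means mean loss of cell viability signal at or above a set limit, and enough replicates individually reaching it; inconclusive means meets only the mean limit or only the replicate share; inactive means meets neither condition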;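 further: 0% = median of neutral control wells and 100% = median of positive control wells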
* marks the source's active call; other numbers are inactive results; ? = inconclusive; . = not tested or not shown.

SMILES	GASC1 inh	T cruzi growth-1	IDH1 R132H inh	T cruzi growth-2	T cruzi growth-3	NIH3T3 tox	NIH3T3 tox 2
CC(C)CC#Cc1ccc2c(c1)O[C@H](CN(C)C(=O)Cc1ccccc1)[C@H](C)CN([C@H](C)CO)S2(=O)=O	-0.2	125.1*	-0.5	93.6	73.6	-12.6	106.1*
CCC(=O)N1CC[C@@H]2[C@H]1c1cc(-c3ccccc3)ccc1N[C@@H]2CO	2.3	43.5	.	.	.	.	.
Cn1c(SCC(=O)Nc2ccc(F)c(Cl)c2)nnc1-c1ccncc1	.	.	0.0	.	.	.	.
Cc1noc(C)c1S(=O)(=O)Nc1ccc2c(c1)CC(=O)N([C@H](C)CO)C[C@H](C)[C@H](CN(C)S(=O)(=O)c1ccc(Cl)cc1)O2	-0.9	11.9	.	.	.	.	.
C[C@@H]1CN([C@@H](C)CO)S(=O)(=O)c2ccc(C3=CCCCC3)cc2O[C@@H]1CN(C)CC1CC1	-0.1	51.2	-2.8	.	.	.	.
C[C@H](CO)N1C[C@H](C)[C@H](CN(C)S(=O)(=O)c2cccc(F)c2)Oc2cc(Br)ccc2S1(=O)=O	-0.5	116.7*	.	105.6*	66.3	3.9	48.5*
CN1C(=O)c2cc(NC(=O)c3cccc(F)c3)ccc2OC[C@H]2O[C@@H](CC(=O)N3CCc4ccccc4C3)CC[C@H]21	-2.8	103.7*	.	96.7*	26.5	23.7	37.6*
CCCNC(=O)N(C)C[C@@H]1Oc2cc(-c3ccncc3)ccc2S(=O)(=O)N([C@@H](C)CO)C[C@@H]1C	1.3	30.2	-1.8	.	.	.	.
O=C(N[C@H]1CC[C@H](CCNS(=O)(=O)Cc2ccccc2)O[C@@H]1CO)c1ccc2c(c1)OCO2	0.5	18.3	-0.3	.	.	.	.
COc1ccc2c3c([nH]c2c1)[C@@H](CO)N(C(=O)c1ccccn1)CC31CCN(C(=O)C2CCCCC2)CC1	-0.3	.	.	.	.	.	.
CCC(=O)N1C[C@H](C)[C@@H](OC)CN(C)C(=O)c2ccc(NC(=O)COC)cc2OC[C@@H]1C	-1.0	.	.	.	.	.	.
COc1ccc(S(=O)(=O)N(C)C[C@H]2Oc3cc(Br)ccc3S(=O)(=O)N([C@H](C)CO)C[C@H]2C)cc1	-1.1	?	.	102.0*	38.1	5.0	54.2*
CC(=O)Nc1ccc2c(c1)C(=O)N(C)[C@H]1CC[C@H](CC(=O)NCC3CC3)O[C@@H]1CO2	-0.8	9.0	.	.	.	.	.
Cc1onc(-c2ccccc2Cl)c1C(=O)N(Cc1nc(-c2ccccc2)no1)C1CCCCC1	.	.	0.2	.	.	.	.
C[C@@H]1CN([C@H](C)CO)S(=O)(=O)c2ccc(C#CCN(C)C)cc2O[C@H]1CN(C)Cc1ccc2c(c1)OCO2	0.9	105.4*	-1.5	99.9*	69.1	58.5*	107.0*
C[C@H](CO)N1C[C@H](C)[C@H](CN(C)CC2CC2)OCCCC[C@H](C)Oc2ccc(NS(=O)(=O)c3ccccc3)cc2C1=O	8.0	74.6	-0.7	.	.	.	.
C[C@H](CO)N1C[C@H](C)[C@@H](CN(C)Cc2ccncc2)OCc2ccccc2-c2ccccc2C1=O	1.1	?	13.9	69.0	12.9	-3.1	-7.9
C[C@@H]1CCCCO[C@@H](CN(C)C(=O)Nc2ccc3c(c2)OCO3)[C@@H](C)CN([C@@H](C)CO)C(=O)c2cc(NS(=O)(=O)c3ccccc3)ccc2O1	0.6	61.7	.	.	.	.	.
Cc1cccc(-c2ccc([C@@H]3[C@H]4CN(C(=O)c5cccnc5)CCCCN4[C@H]3CO)cc2)c1	0.7	104.3*	.	73.0	29.6	10.8	42.0*
CCOc1ccc(-n2cnnn2)cc1S(=O)(=O)NCc1ccccc1	.	.	0.5	.	.	.	.
O=C(C[C@H]1CC[C@H](NC(=O)c2ccccc2)[C@@H](CO)O1)Nc1ccc(-c2ccccc2)cc1	1.0	-35.5	-0.1	.	.	.	.
C[C@@H]1CN([C@H](C)CO)C(=O)c2cc(C#CC3CCCC3)cnc2O[C@@H]1CN(C)C(=O)c1ccncc1	2.0	.	.	.	.	.	.
Cc1ncc(CO)c(/C=N/NC(=O)CCCCCCC(=O)NO)c1O	.	.	-1.2	.	.	.	.
C[C@H]1CN([C@@H](C)CO)C(=O)c2cc(C#Cc3ccccc3)cnc2O[C@H]1CN(C)C(=O)CCN1CCCCC1	-2.2	10.4	0.3	.	.	.	.
CN1c2ccc(Br)cc2[C@@H]2[C@@H](CCN2S(=O)(=O)c2ccccc2)[C@@H]1CO	0.0	54.3	.	.	.	.	.
SMILES	GASC1 inh	T cruzi growth-1	IDH1 R132H inh	T cruzi growth-2	T cruzi growth-3	NIH3T3 tox	NIH3T3 tox 2
CC(C)NC(=O)Nc1ccc2c(c1)C(=O)N([C@H](C)CO)C[C@@H](C)[C@H](CN(C)Cc1ccccc1)OCCCC[C@H](C)O2	-0.5	28.9	2.0	.	.	.	.
COc1ccccc1S(=O)(=O)N(C)C[C@@H]1Oc2cc(/C=C/c3ccccc3)ccc2S(=O)(=O)N([C@@H](C)CO)C[C@@H]1C	-0.6	92.9	-0.3	.	.	.	.
Cc1noc(C)c1S(=O)(=O)Nc1ccc2c(c1)CC(=O)N([C@H](C)CO)C[C@H](C)[C@H](CN(C)Cc1ccc(C(=O)Nc3ccccc3N)cc1)O2	0.5	.	.	.	.	.	.
C[C@@H]1CCCCO[C@H](CN(C)Cc2ccc3c(c2)OCO3)[C@@H](C)CN([C@H](C)CO)C(=O)c2cc(NS(=O)(=O)c3ccc(F)cc3)ccc2O1	-0.2	.	.	.	.	.	.
O=C(c1ccc(F)cc1)N1CCCCN2[C@H](CO)[C@H](c3ccc(-c4ccc(F)cc4)cc3)[C@H]2C1	.	107.1*	.	103.2*	80.8	31.2	105.5*
C[C@H](O)C#Cc1ccc([C@H]2[C@H](CO)N3CCCCN(C(=O)c4cccc(F)c4)C[C@@H]23)cc1	0.5	100.0*	.	67.0	42.3	18.5	64.5*
C[C@@H]1CN([C@H](C)CO)C(=O)Cc2cc(NS(=O)(=O)c3cccs3)ccc2O[C@H]1CN(C)S(=O)(=O)c1ccccc1	-2.3	3.5	-0.2	.	.	.	.
CC(C)CC#Cc1ccc([C@H]2[C@@H](CO)N3CCCCN(S(=O)(=O)Cc4ccccc4)C[C@H]23)cc1	-2.2	103.1*	.	98.2*	108.5*	27.6	107.7*
C[C@@H]1CN([C@@H](C)CO)C(=O)c2cc(C#CCN(C)C)cnc2O[C@@H]1CN(C)Cc1ccc(C(=O)O)cc1	6.8	109.2*	0.5	?	22.4	-15.4	1.0
C[C@@H]1CN([C@H](C)CO)C(=O)c2cc(C3=CCCCC3)cnc2O[C@H]1CN(C)C(=O)Nc1ccc(F)cc1	-0.2	4.0	-1.5	.	.	.	.
COc1ccc(NC(=O)Nc2cccc3c2O[C@H](CN(C)Cc2ccc(C(=O)Nc4ccccc4N)cc2)[C@H](C)CN([C@H](C)CO)C3=O)cc1	-2.9	73.6	.	.	.	.	.
